Compounds with a hit are over-represented: about 11% of the library has one in this group of screens.
M1 antagonist – blocks the rat M1 muscarinic receptor response to acetylcholine; AID 628; CHO-M1 cells, Fluo-4 calcium, ACh EC80 antagonist mode; hits give low values; actives 3.4% (n = 64,000); B-score at 10 µM; P08482;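 active = calcium fluorescence response, raw or row-and-column corrected B-score, differing from the plate sample mean either way at a set confidence level, mostly lower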
RORa activator – activates the human nuclear receptor RORA; actives 1.5% (n = 65,000); AID 560; CHO-K1 Gal4-RORA LBD luciferase reporter, luminescence; percent increase over mock-subtracted basal signal; activation, % at 10 µM;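 active = activation above the mean of all tested compounds plus 3 SD, cut at about 49% in these data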
Target sequence (P35398 whole entry, looked up, the tested form may be a part): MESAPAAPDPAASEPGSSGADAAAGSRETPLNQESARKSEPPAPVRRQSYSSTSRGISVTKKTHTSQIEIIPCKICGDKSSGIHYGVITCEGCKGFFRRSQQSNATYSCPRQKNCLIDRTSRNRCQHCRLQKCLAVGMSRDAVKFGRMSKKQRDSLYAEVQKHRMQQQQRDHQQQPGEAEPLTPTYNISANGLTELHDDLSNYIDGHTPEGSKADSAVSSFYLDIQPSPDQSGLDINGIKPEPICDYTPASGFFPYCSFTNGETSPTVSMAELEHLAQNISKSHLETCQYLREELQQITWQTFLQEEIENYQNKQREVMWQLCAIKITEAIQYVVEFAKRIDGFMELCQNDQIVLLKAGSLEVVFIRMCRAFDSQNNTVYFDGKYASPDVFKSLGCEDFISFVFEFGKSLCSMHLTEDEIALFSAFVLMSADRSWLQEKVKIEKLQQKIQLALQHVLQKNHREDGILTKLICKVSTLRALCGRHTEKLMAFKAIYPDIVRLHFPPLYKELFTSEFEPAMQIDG
mHtt clearance – mutant huntingtin protein clearance. HeLa Exon1htt(103Q)mCFP, aggregate imaging; zero = plate's median compound well. inhibition, % at 1.5 µM. AID 853. actives 0.42% (n = 47,000);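 active = inhibition of aggregate fluorescence above about 70%, also judged a hit by eye on the cell image, limit read from the data, passing the limit was not always enough; inconclusive = no rule stated for this call; inactive = not judged a hit on image review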;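 also: cells exposed to compound for three days before fixation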
M1 agonist – agonists of M1 muscarinic receptor; CHO-M1 cells, Fluo-4 calcium fluorescence, agonist mode; hits give high values; B-score at 10 µM; actives 3% (n = 64,000); AID 626;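 active = fluorescence rise, raw or as B-score row- and column-corrected plate score, outside the 99.7% band of its plate's samples, either direction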
SF1 activator – SF-1 (human) activation; Q13285; CHO-K1 Gal4-SF-1 LBD luciferase reporter; % increase over DMSO SF-1-specific signal; activation, % at 10 µM; actives 1.9% (n = 65,000); AID 522;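 active = activation above the mean activation of all tested compounds plus 3 SD, cut at about 50% in these data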
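Material: Transient Gal4-SF-1 LBD reporter, CHO-K1 | Input: 4,000 cells/well | Dosing: One dose, 10 µM compound, 1% DMSO | Incubation: 20 h compound treatment, 37 °C | Detection: SteadyLite luciferase luminescence | Evaluation: Percent activation relative to DMSO median and mock-transfected background | Benchmarks: DMSO-treated SF-1-transfected cells as negative, DMSO-treated mock-transfected cells lacking SF-1 as background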
D1 mod – allosteric modulators of human D1 dopamine receptor; AID 641; HEK293 D1, CRE-luciferase, dopamine EC30 potentiation; actives deviate in either direction; B-score at 10 µM; actives 5.9% (n = 58,000);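 active = luminescence count or its row- and column-corrected plate score outside the 99.7% band of the plate's sample wells, on either side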
D1 mod confirm – D1 receptor (human) allosteric modulation, confirmed; shares compounds with D1 mod; HEK293 D1 CRE-luciferase, dopamine EC30 potentiation; hits give high values; luminescence at 10 µM; actives 88% (n = 2,200); AID 642;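 active = luminescence in either of two replicates above the same-plate mean plus 3 SD of the low-dose dopamine control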
D1 no dopamine – activates D1 CRE-luciferase signal without dopamine present; HEK293 D1 CRE-luciferase, luminescence, no dopamine; hits give high values; luminescence at 10 µM; shares compounds with D1 mod; actives 0.8% (n = 1,900); in the data active = luminescence above about 3900
Isoprot counter – counter-screen for D1 modulators: isoproterenol response in HEK293 cells. shares compounds with D1 mod. HEK293 D1 CRE-luciferase, isoproterenol EC30 counter-screen. calls only at 10 µM. actives 63% (n = 2,200). AID 647;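 active = luminescence in either replicate above plate mean of wells with a partly effective reference agonist dose plus 3 SD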;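 also: isoproterenol raises cAMP through native beta-adrenoceptor Gs so signal bypasses D1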
Each line names hits and unclear results; the compound was inactive in the other large screens (follow-up assays come after a bar, where shown).

O=C(O)C1C2C=CC(C2)C1C(=O)NCCc1cccc(Cl)c1 (configuration not stated)	none
Nc1cc(N)nc(SCCOc2ccccc2F)n1	none (no result: M1 antagonist, mHtt clearance, M1 agonist)
Cc1cc(Oc2ccccc2)nc(-c2ccccc2)n1	D1 mod 2.7 | D1 mod confirm 6804 | D1 no dopamine inactive | Isoprot counter active
CC1(C)CC(=O)C2=C(C1)OC(N)=C(C#N)C2CCc1ccccc1 (configuration not stated)	D1 mod 8.9 | D1 mod confirm 20388 | D1 no dopamine inactive | Isoprot counter active
C=CCn1c(SCc2c(C)noc2C)nc2sc3c(c2c1=O)CCCCC3	none (no result: mHtt clearance)
COC1(OC)N=C(N)C2(C#N)C(c3cccc(Oc4ccccc4)c3)C12C#N (configuration not stated)	D1 mod 19 | D1 mod confirm 16148 | D1 no dopamine inactive | Isoprot counter active
Cc1cc(C)n(-c2nc3ccccc3c3nc(C)nn23)n1	D1 mod 9.57 (no result: mHtt clearance) | D1 mod confirm 13408 | Isoprot counter active
Cc1ccccc1CSc1nc2c(c(=O)[nH]1)CCCC2	none (no result: M1 antagonist, RORa activator, M1 agonist, SF1 activator, D1 mod)
C=CCn1c(SCC(=O)Nc2c(C)cccc2C)nnc1-c1cnccn1	none (no result: mHtt clearance)
COC(=O)C1CCN(C(=O)COc2cc3sc(C)nc3c3sccc23)CC1	none (no result: mHtt clearance)
COc1cccc(-n2nnc3c(=O)n(CC(=O)NC4CCCC4)cnc32)c1	D1 mod 4.38 | D1 mod confirm inactive | D1 no dopamine inactive | Isoprot counter inactive
Nc1nc2n(n1)C(c1cccs1)CC(c1ccccc1)N2 (configuration not stated)	D1 mod 14 | D1 mod confirm 13800 | Isoprot counter active
O=C(NC1CCCCC1)C(c1ccncc1)N(CC1CCCO1)C(=O)C(F)(F)F (configuration not stated)	none (no result: mHtt clearance)
CCCCOc1cc(C)nc(NCc2ccccc2)n1	D1 mod 10 | D1 mod confirm 5728 | D1 no dopamine inactive | Isoprot counter inactive
Cc1cc(C(=O)Nc2ccc(S(=O)(=O)Nc3onc(C)c3C)cc2)c(C)o1	D1 mod 2.9 (no result: mHtt clearance) | D1 mod confirm 8272 | D1 no dopamine inactive | Isoprot counter active
COc1ccc(-n2c(SCC#N)nnc2-c2ccc(NS(=O)(=O)c3ccc(C)cc3)cc2)cc1	D1 mod 9.9 (no result: mHtt clearance) | D1 mod confirm 21068 | D1 no dopamine inactive | Isoprot counter active
Cc1c(NC(=O)N(C)C)c(=O)n(-c2ccccc2)n1C	none (no result: M1 antagonist, RORa activator, M1 agonist, SF1 activator, D1 mod)
CCC(=O)Nc1c2c(nn1-c1ccc(OC)cc1)CS(=O)C2 (configuration not stated)	mHtt clearance inconclusive
CCOc1ccccc1C1CC(c2ccc(F)cc2)Nc2nc(N)nn21 (configuration not stated)	none
O=C(Nc1ccccc1-c1ccccc1)C1CCCN(c2ncccn2)C1 (configuration not stated)	none (no result: mHtt clearance)
O=c1cc(CO)oc(CN2CCN(c3ccccc3)CC2)c1O	D1 mod 3.09 | D1 mod confirm inactive | D1 no dopamine inactive | Isoprot counter inactive
CSc1oc(-c2ccco2)nc1S(=O)(=O)c1ccc(F)cc1	D1 mod 3.4 (no result: mHtt clearance) | D1 mod confirm 11924 | D1 no dopamine inactive | Isoprot counter inactive
Cc1ccc(S(=O)(=O)N2CCN(S(=O)(=O)N(C)C)CC2)c(C)c1	none (no result: M1 antagonist, RORa activator, M1 agonist, SF1 activator, D1 mod)
COc1ccc(-c2nnc3sc(C4CCCCC4)nn23)cc1OC	D1 mod 15.4 | D1 mod confirm 20172 | Isoprot counter active
Cc1cc(C)nc(-n2nc(C)cc2NC(=O)CN2CCC(C)CC2)n1	D1 mod 5.3 (no result: mHtt clearance) | D1 mod confirm 16268 | D1 no dopamine inactive | Isoprot counter active
COc1cccc(C2c3c(oc4ccc(F)cc4c3=O)C(=O)N2CCCN2CCOCC2)c1 (configuration not stated)	D1 mod 3.8 (no result: mHtt clearance) | D1 mod confirm inactive | D1 no dopamine inactive | Isoprot counter inactive
O=C(NCc1ccco1)c1cccnc1-c1nc2ccccc2s1	D1 mod 5.93 | D1 mod confirm 11260 | D1 no dopamine inactive | Isoprot counter active
COc1ccc(/C=C/c2ccncc2)cc1	none (no result: M1 antagonist, RORa activator, M1 agonist, SF1 activator, D1 mod)
CCOC(=O)N1CCN(S(=O)(=O)N(C)C)CC1	none
Cn1c(N2CCCC2)nc2c1c(=O)n(Cc1ccc(Cl)cc1)c(=O)n2C	D1 mod 9 (no result: mHtt clearance) | D1 mod confirm 17964 | D1 no dopamine inactive | Isoprot counter active
N#Cc1c(-c2ccccc2)cc(C2CC2)nc1N	D1 mod 25 (no result: mHtt clearance) | D1 mod confirm 29052 | D1 no dopamine inactive | Isoprot counter active
COC(=O)c1ccc(COc2nc(C)cc(C)c2C#N)o1	D1 mod 3.59 | D1 mod confirm 11580 | D1 no dopamine inactive | Isoprot counter inactive
O=C(CSc1nc2scc(-c3ccco3)c2c(=O)n1-c1ccccc1)N1CCOCC1	none
Cc1cc(C)n(-c2ccc(Cl)c(C(=O)Nc3ccc(-c4nnc5n4CCCCC5)cc3)n2)n1	none (no result: mHtt clearance)
CC(C)Nc1nc(-c2ccccc2)nc(-n2ccnc2)n1	D1 mod 11 | D1 mod confirm 23348 | D1 no dopamine inactive | Isoprot counter active
Cc1cc(C)n2nc(SC(C)C(=O)NCc3ccco3)nc2n1 (configuration not stated)	D1 mod 7.1 | D1 mod confirm inactive | D1 no dopamine inactive | Isoprot counter inactive
COc1ccc(CCNC(=O)c2ccc(=O)[nH]n2)cc1OC	none (no result: mHtt clearance, D1 mod)
Cn1c(N2CCCC2)nc2c1c(=O)n(Cc1cccc(F)c1)c(=O)n2C	D1 mod 4.5 | D1 mod confirm 11200 | D1 no dopamine inactive | Isoprot counter active
N#CC1=C(C2CC2)CC(c2ccccc2)C(C#N)=C1N (configuration not stated)	none
COc1ccccc1NC(=O)C(C)NS(=O)(=O)c1ccccc1 (configuration not stated)	none (no result: M1 antagonist)
CCOc1ccccc1NC(=O)C1=C(C)NC(=O)NC1c1cccc(OC)c1OC (configuration not stated)	none

Bioassay records as filed in PubChem.
